18 molecules from ChEMBL document CHEMBL3112493, “Synthesis of 2,6-disubstituted benzylamine derivatives as reversible selective inhibitors of copper amine oxidases” (Bioorg Med Chem, 2014) can be followed below.

Series [1] in a line: Acute toxicity in ip dosed Swiss mouse assessed as appearance of tonic-clonic convulsion followed by respiratory block measured after 15 to 20 mins. To be noted: in vivo. The format is organism-based.
The species named for series [2] is Sus scrofa. Put plainly: Reversible inhibition of porcine serum BAO using [7-14C]-benzylamine as substrate assessed as residual activity at 4 times IC50 preincubated for 5 mins followed by 10 fold dilution relative to control. In short, it runs like this:
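Solutions were diluted 1:10 and 1:100, and portions were dialyzed against water at 4 °C for 24 h. Activity was read with saturating [7-14C]benzylamine; the reaction was stopped with 3 N HCl and labeled benzaldehyde extracted into ethyl acetate and counted.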

The species entered for series [3] is Sus scrofa. Kind of series: Mixed-type inhibition of porcine serum BAO using [7-14C]-benzylamine as substrate by Lineweaver-Burk plot analysis.
For series [4], the target named is T1, Diamine oxidase [copper-containing] (Sus scrofa, UniProt Q9TRC7).
T1 sequence (Q9TRC7 whole entry): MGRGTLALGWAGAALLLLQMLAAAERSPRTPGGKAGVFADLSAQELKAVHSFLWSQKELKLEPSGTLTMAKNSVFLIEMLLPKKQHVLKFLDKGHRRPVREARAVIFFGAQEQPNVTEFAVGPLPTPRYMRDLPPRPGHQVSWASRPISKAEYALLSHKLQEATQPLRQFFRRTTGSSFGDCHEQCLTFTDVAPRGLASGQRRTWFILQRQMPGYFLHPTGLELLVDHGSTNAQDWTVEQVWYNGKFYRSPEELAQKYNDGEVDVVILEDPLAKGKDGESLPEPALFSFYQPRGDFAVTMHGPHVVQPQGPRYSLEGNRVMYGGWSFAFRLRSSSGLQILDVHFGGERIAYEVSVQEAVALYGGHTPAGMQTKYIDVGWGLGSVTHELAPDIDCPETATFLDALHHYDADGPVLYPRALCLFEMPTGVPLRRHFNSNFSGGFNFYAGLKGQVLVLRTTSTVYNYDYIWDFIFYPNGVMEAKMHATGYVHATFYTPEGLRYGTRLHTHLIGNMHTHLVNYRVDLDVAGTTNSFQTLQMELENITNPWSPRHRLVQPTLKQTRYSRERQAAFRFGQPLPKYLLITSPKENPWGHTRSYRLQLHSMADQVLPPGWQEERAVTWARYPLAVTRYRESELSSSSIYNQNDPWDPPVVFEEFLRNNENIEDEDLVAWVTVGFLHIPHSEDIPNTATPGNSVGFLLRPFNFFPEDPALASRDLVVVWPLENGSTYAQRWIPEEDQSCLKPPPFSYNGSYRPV
Kind of series: Inhibition of porcine kidney DAO using [1,4-14C]-putrescine as substrate preincubated for 30 mins followed by substrate addition. In short, it runs like this:
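Porcine kidney diamine oxidase was preincubated with inhibitor at 6 concentrations for 30 min at 30 °C. Saturating [1,4-14C]putrescine was then added and activity was determined radiochemically. In some cases H2O2 production was measured by the 4-aminoantipyrine method.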

Series [5] concerns the target T2, Amine oxidase [flavin-containing] B (Rattus norvegicus, UniProt P19643).
T2 sequence (P19643 whole entry): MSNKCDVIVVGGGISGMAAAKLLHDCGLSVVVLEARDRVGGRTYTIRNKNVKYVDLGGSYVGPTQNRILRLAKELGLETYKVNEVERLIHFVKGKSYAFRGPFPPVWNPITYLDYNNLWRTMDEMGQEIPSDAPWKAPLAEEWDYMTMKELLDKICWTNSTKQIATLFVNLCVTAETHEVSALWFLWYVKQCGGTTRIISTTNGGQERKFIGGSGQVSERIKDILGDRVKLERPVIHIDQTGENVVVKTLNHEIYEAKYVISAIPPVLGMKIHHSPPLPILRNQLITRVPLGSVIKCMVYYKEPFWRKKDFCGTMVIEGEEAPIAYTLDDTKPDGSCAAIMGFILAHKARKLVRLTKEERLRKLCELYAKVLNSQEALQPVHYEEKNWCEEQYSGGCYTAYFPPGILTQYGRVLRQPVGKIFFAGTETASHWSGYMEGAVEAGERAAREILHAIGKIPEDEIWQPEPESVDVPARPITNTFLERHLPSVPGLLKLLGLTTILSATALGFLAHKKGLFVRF
Kind of series: Inhibition of rat liver MAO-B using 2-phenyl[1-14C]-ethylamine/[7-14C]-benzylamine as substrate preincubated for 30 mins followed by substrate addition. In short, it runs like this:
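MAO B source was rat liver mitochondria, obtained by 1:10 homogenization in 0.01 M phosphate pH 7.4 with 0.25 M sucrose, then centrifugation at 1000g and 10,000g (20 min each). Mitochondria were preincubated with inhibitor (6 concentrations) for 30 min at 30 °C. Saturating 2-phenyl[1-14C]ethylamine was then added and activity measured radiochemically.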

In another series the target is T3, Protein-lysine 6-oxidase (Sus scrofa, UniProt P45845).
T3 sequence (P45845 whole entry): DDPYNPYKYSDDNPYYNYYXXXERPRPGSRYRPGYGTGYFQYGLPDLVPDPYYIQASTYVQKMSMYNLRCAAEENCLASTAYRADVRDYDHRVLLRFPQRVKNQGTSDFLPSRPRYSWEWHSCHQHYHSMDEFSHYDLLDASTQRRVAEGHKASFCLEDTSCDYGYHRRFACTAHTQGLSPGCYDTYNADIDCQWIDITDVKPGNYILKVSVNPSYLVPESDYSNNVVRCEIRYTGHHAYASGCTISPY
Put plainly: Inhibition of porcine aorta lysyl oxidase preincubated for 30 mins followed by substrate addition. In short, it runs like this: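 Porcine aorta lysyl oxidase, prepared in-house. Enzyme was preincubated with inhibitor at 6 concentrations for 30 min at 30 °C. Saturating tritiated protein-bound lysine substrate was then added and activity was measured radiochemically. In some cases H2O2 production was followed instead, by the 4-aminoantipyrine method.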

Series [6] can be described thus: Inhibition of porcine serum BAO using [7-14C]-benzylamine as substrate preincubated for 30 mins followed by substrate addition. More on the design: species or system Sus scrofa. In short, it runs like this: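 Porcine serum benzylamine oxidase was preincubated with inhibitor at 6 concentrations for 30 min at 30 °C. [7-14C]Benzylamine was then added at a saturating level and radiochemical activity was measured. In some cases H2O2 formation was followed by the 4-aminoantipyrine method.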

Series [7] is filed under the species Sus scrofa. Put plainly: Non-competitive inhibition of porcine serum BAO using [7-14C]-benzylamine as substrate by Lineweaver-Burk plot analysis.
Series [8] is described as follows: Oral bioavailability in rat. The format is ADME, organism-based. The settings on record: in vivo.
Series [9] is described as follows: Half life in rat. It is filed as ADME, organism-based. To be noted: in vivo.

Activity calls are given as the source filed them. A value given as a limit tells only on which side of the number the result lay.

As a reminder, the LD50 is the dose at which mortality reaches 50%. As usually defined, the IC50 is the concentration needed to halve the response being measured. A higher IC50 goes with lower potency. On to `CCc1cccc(CC)c1CN.Cl`, for which the LD50 in series [1] amounted to 92 mg/kg. Also, the Activity in the series filed under Sus scrofa [2] is above 80%. The “inhibition mode (qualitative)” value in the series listed under Sus scrofa [3] was “Active”. Also, the IC50 (in [4]; in series [5]; at Protein-lysine 6-oxidase) was above 1000 µM throughout.
`CCOCc1cccc(COCC)c1CN`: the IC50 (in [4]; in [6]; in series [5]; against Protein-lysine 6-oxidase) was above 1000 µM throughout.
As to `Cl.NCc1c(OCCO)cccc1OCCO`, in series [1], the LD50 was above 1000 mg/kg. Besides, the Activity in the series filed under Sus scrofa [2] is 50%. Besides, the “inhibition mode (qualitative)” value in the series filed under Sus scrofa [3] is “Active”. Moreover, the IC50 in [4] is above 1000 µM; in [6], 2.6 µM; in series [5] it was above 1000 µM; against Protein-lysine 6-oxidase, above 1000 µM.
Take `CC(C)Oc1cccc(OC(C)C)c1CN`: the IC50 (in series [4]; in series [6]; in series [5]; against Protein-lysine 6-oxidase) was above 1000 µM in each case.
Regarding `CCCCc1cccc(CCCC)c1CN.Cl`, the LD50 in [1] turned out to be 54 mg/kg. For the same molecule, the Activity in the series filed under Sus scrofa [2] was above 80%. The “inhibition mode (qualitative)” value in the series listed under Sus scrofa [3] is “Active”. Further, the IC50 was above 1000 µM in [4], 14 µM in series [6], above 1000 µM in series [5] and above 1000 µM at Protein-lysine 6-oxidase.
In the case of `CCCCOc1cccc(OCCCC)c1CN.Cl`, in [1], the LD50 was found to be 25 mg/kg. Besides, in the series filed under Sus scrofa [2], the Activity is 50%. The IC50 in series [4] is above 1000 µM; in [6], 0.14 µM; in series [5], above 1000 µM; at Protein-lysine 6-oxidase, above 1000 µM. Moreover, the inhibition entry in the series listed under Sus scrofa [7] was “Active”.
A word on the bioavailability: it is the share of a dose that reaches the circulation, judged against a reference dose that is usually intravenous. A lower bioavailability goes with little systemic uptake. As usually defined, the half-life is the time needed for the level to fall by half in the phase considered. The low end stands for fast loss, the high end for slow loss. As to `CCOc1cncc(OCC)c1CN`, the bioavailability in series [8] came to 51.5%. Besides, in [9], the half-life is 2 h.
Take `NCc1c(O)cccc1O`: the IC50 (in series [4]; in series [6]; in [5]; against Protein-lysine 6-oxidase) was above 1000 µM in each case.
On to `NCc1ccccc1CO`, for which the half-inhibitory concentration (IC50) (in series [4]; in [6]; in series [5]; on Protein-lysine 6-oxidase) was above 1000 µM throughout.
Turning to `CCOc1ccccc1CN`, the IC50 (in series [4]; in [6]; in series [5]; against Protein-lysine 6-oxidase) was above 1000 µM each time.
As for `CCOc1cccc(OCC)c1CN.Cl`, the LD50 in series [1] was 74 mg/kg. Further, the Activity in the series listed under Sus scrofa [2] is 50%. In addition, the “inhibition mode (qualitative)” value in the series filed under Sus scrofa [3] was “Active”. In addition, the IC50 is above 1000 µM in [4], 0.18 µM in series [6], above 1000 µM in series [5] and above 1000 µM against Protein-lysine 6-oxidase.
Take `Cl.NCc1c(OCCCO)cccc1OCCCO`: in [1], the median lethal dose (LD50) came to 690 mg/kg. In the series filed under Sus scrofa [2], the Activity was 50%. Also, the “inhibition mode (qualitative)” value in the series listed under Sus scrofa [3] is “Active”. The IC50 in series [4] was above 1000 µM; in series [6], 0.55 µM; in [5] it was above 1000 µM; on Protein-lysine 6-oxidase, above 1000 µM.
As for `NCc1ccccc1O`, the IC50 (in series [4]; in [6]; in series [5]; against Protein-lysine 6-oxidase) was above 1000 µM throughout.
Consider `Cl.NCc1c(OCCCCO)cccc1OCCCCO`, for which, in series [1], the LD50 turned out to be 540 mg/kg. For the same molecule, the Activity in the series listed under Sus scrofa [2] was determined as 50%. In the series listed under Sus scrofa [3], the “inhibition mode (qualitative)” value is “Active”. Moreover, the IC50 in series [4] is above 1000 µM; in series [6] it was 0.066 µM; in series [5] it was above 1000 µM; at Protein-lysine 6-oxidase, above 1000 µM.
Consider `CCCOc1cccc(OCCC)c1CN.Cl`, for which the median lethal dose (LD50) in series [1] is 37 mg/kg. Besides, the Activity in the series filed under Sus scrofa [2] is 50%. Further, the “inhibition mode (qualitative)” value in the series filed under Sus scrofa [3] was “Active”. Further, the IC50 (in series [4]; in [5]; on Protein-lysine 6-oxidase) was above 1000 µM in each case.
Consider `COCc1cccc(COC)c1CN.Cl`, for which, in [1], the LD50 worked out at 240 mg/kg. In addition, in the series filed under Sus scrofa [2], the Activity is above 80%. In addition, in the series listed under Sus scrofa [3], the “inhibition mode (qualitative)” value is “Active”. Besides, the IC50 (in [4]; in series [6]; in series [5]; against Protein-lysine 6-oxidase) was above 1000 µM each time.
As for `CCCc1cccc(CCC)c1CN.Cl`, the LD50 in series [1] is 55 mg/kg. For the same molecule, the Activity in the series listed under Sus scrofa [2] is above 80%. Moreover, the “inhibition mode (qualitative)” value in the series filed under Sus scrofa [3] was “Active”. Moreover, the IC50 in series [4] was above 1000 µM; in series [6] it was 15 µM; in series [5] it was above 1000 µM; at Protein-lysine 6-oxidase it was above 1000 µM.
On to `COc1cccc(OC)c1CN.Cl`, for which the LD50 in [1] worked out at 120 mg/kg. Also, the Activity in the series listed under Sus scrofa [2] is above 80%. Besides, the “inhibition mode (qualitative)” value in the series listed under Sus scrofa [3] was “Active”. The IC50 is above 1000 µM in series [4], 120 µM in [6], 190 µM in series [5] and above 1000 µM against Protein-lysine 6-oxidase.
